Measured values reported in article PMC11628833 (Acta Pharmaceutica Sinica. B, 2024).

Columns and labels:
TLR5 = TLR5 (Homo sapiens, UniProt O60602); assay: Specificity test in HEK-Blue TLR-overexpressing cells, TLR5; type: cell-based; details: 5 μM S-1, HEK-Blue TLR cells, TLR-specific agonist
TLR9 = molecular target: T1, TLR9 (Homo sapiens, UniProt Q9NR96); assay: Specificity test in HEK-Blue TLR-overexpressing cells, TLR9; type: cell-based; details: 5 μM S-1, HEK-Blue TLR cells, TLR-specific agonist
T1 sequence (Q9NR96 26-1032): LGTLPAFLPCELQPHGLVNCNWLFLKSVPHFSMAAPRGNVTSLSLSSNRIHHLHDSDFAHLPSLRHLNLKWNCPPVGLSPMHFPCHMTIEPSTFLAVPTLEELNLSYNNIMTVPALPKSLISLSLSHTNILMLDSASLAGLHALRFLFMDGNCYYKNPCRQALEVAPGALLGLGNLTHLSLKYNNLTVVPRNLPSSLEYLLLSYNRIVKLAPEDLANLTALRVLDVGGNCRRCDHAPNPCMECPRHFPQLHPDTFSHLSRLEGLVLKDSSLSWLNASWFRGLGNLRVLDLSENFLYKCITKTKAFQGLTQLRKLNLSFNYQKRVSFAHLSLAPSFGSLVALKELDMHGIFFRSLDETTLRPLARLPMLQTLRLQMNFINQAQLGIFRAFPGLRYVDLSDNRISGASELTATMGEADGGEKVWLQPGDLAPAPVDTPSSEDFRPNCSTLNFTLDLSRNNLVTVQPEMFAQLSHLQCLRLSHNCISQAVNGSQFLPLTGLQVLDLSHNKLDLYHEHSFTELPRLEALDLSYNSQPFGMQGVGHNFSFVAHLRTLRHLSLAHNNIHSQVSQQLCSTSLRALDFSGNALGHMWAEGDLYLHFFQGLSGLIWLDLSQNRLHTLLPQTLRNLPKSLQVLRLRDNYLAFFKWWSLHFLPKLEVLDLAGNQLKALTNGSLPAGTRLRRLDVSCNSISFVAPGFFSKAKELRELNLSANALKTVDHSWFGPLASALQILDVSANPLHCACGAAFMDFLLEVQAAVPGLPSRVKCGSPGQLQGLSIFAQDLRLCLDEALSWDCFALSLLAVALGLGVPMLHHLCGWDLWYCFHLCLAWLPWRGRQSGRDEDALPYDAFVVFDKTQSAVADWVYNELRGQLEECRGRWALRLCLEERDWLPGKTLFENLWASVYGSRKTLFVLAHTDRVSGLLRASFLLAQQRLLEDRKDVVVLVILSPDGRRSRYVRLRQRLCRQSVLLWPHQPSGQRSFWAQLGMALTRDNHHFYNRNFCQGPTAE

human TLR7 = molecular target: T2, human TLR7 (Homo sapiens, UniProt Q9NYK1); assay: SEAP reporter assay in HEK-Blue hTLR7 cells; type: cell-based
T2 sequence (Q9NYK1 27-1049): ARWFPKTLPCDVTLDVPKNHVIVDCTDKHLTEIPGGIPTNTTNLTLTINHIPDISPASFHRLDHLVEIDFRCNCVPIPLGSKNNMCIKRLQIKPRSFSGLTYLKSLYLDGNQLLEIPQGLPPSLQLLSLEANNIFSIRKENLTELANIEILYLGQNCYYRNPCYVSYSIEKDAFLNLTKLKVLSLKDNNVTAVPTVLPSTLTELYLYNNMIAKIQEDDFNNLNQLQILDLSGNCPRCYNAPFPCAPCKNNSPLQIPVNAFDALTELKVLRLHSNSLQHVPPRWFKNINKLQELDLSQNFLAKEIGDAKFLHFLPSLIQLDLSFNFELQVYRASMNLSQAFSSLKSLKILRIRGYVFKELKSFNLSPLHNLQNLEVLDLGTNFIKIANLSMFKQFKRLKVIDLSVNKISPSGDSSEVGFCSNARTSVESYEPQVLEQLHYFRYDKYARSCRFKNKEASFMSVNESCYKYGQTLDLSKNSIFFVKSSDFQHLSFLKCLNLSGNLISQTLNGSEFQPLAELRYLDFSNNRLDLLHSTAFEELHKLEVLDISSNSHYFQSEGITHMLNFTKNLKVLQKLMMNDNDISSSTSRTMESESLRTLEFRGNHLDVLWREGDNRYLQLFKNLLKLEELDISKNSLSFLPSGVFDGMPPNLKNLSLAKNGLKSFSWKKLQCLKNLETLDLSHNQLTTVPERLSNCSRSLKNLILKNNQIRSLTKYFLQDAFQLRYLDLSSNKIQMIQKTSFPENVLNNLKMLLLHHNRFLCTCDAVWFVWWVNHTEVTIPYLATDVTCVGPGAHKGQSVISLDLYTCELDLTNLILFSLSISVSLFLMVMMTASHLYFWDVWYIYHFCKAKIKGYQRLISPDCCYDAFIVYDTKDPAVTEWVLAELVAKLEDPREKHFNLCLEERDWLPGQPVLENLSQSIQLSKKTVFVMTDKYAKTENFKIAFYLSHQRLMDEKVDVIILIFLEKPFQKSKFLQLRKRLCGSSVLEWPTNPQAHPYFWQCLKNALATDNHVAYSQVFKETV
Outline: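 HEK-Blue hTLR7 cells (stable human TLR7 with SEAP reporter) were plated at 5 × 10^5 cells/mL in DMEM with 10% heat-inactivated FBS. They were treated with R848 and varying test compound concentrations at 37 °C for 20–24 h. Medium was mixed with QUANTI-Blue, incubated at 37 °C for about 30 min, and read at 620 nm. R848-only = 100% activation; untreated = 0%.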

TLR1/2/6 = assay: Specificity test in HEK-Blue TLR-overexpressing cells, TLR1/2/6; type: cell-based, human; details: 5 μM S-1, HEK-Blue TLR cells, TLR-specific agonists
TLR4 = TLR4 (Homo sapiens, UniProt O00206); assay: Specificity test in HEK-Blue TLR-overexpressing cells, TLR4; type: cell-based; details: 5 μM S-1, HEK-Blue TLR cells, TLR-specific agonist
Chain of TLR4 (O00206 24-839): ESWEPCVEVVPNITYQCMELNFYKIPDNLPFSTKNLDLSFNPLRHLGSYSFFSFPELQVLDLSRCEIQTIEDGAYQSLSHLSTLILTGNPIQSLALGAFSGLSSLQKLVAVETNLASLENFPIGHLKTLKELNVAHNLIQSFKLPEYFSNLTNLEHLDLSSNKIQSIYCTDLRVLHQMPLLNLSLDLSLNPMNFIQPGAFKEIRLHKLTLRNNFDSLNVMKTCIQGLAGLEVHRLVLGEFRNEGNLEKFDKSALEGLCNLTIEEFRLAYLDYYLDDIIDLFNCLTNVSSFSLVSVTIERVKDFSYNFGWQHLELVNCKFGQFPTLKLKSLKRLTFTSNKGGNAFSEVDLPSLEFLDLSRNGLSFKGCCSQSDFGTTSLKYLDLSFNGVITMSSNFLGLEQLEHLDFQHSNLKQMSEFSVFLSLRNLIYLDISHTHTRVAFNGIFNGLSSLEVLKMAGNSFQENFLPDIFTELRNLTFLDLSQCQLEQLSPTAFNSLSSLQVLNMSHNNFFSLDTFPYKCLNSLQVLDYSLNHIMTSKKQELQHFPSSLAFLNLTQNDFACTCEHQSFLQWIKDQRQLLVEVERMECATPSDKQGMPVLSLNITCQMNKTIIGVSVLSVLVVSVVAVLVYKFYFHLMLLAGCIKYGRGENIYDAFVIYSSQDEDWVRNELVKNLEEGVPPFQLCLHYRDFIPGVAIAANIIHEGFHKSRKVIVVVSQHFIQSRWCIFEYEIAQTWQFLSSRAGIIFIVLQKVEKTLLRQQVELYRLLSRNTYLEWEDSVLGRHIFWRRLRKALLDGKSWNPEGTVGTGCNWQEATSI
Chain of TLR4 (Q9Y6Y9 17-160 partner limits assumed): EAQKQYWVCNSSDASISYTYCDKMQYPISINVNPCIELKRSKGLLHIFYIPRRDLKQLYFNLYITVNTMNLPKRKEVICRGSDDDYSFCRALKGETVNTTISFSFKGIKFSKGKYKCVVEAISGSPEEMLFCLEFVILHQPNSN

Chain of TLR5 (O60602 21-858): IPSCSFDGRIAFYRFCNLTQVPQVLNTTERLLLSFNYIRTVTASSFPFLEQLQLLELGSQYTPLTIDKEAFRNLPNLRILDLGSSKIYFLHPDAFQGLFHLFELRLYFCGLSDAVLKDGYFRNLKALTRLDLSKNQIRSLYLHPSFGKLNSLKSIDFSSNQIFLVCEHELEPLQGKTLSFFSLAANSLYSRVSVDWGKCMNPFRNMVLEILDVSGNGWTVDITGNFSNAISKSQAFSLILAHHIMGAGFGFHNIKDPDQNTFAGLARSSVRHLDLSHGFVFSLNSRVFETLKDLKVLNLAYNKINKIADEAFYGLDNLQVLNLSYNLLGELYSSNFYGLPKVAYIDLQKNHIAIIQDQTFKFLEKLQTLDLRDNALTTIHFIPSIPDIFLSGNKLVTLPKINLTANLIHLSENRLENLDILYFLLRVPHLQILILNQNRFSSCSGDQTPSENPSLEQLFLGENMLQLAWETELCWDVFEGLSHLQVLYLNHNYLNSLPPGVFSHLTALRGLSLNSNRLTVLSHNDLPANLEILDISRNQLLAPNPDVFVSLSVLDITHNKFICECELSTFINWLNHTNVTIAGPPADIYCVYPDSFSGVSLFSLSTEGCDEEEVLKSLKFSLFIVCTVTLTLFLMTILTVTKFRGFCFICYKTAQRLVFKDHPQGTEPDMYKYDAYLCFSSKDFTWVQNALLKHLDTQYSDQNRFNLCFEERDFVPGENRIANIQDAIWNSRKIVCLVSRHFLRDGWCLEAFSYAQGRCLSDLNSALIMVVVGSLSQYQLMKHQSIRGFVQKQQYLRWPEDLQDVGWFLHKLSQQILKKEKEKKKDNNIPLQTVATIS

In the case of `O=C(c1ccc(Cl)cc1)N1CCN(c2ccc([N+](=O)[O-])c3ncccc23)CC1` [Compound S1], the “inhibition of TLR5” value (TLR5) is reported as “no obvious inhibition”, the “inhibition of TLR9” value (TLR9) is reported as “no obvious inhibition” and the IC50 (human TLR7) is reported as 790 ± 270 nM. The “inhibition of TLR1/2/6” value (TLR1/2/6) was “no obvious inhibition” and the “inhibition of TLR4” value (TLR4) was “no obvious inhibition”.
